From ChEMBL document CHEMBL1143670, “An adamantyl-substituted retinoid-derived molecule that inhibits cancer cell growth and angiogenesis by inducing apoptosis and binds to small heterodimer partner nuclear receptor: effects of modifying its carboxylate group on apoptosis, proliferation, and protein-tyrosine phosphatase activity” (J Med Chem, 2007)
The source made the active and inactive calls. The calls are words filed in the database; no cut-off is given here.

How the values were obtained:
[1] = Inhibition of HMVE cell proliferation at 0.5 uM relative to control; type: functional; settings: Homo sapiens
[2] = molecular target: T1, Nuclear receptor subfamily 0 group B member 2 (Homo sapiens) (UniProt Q15466); assay: Displacement of [5,5'-3H2]AHPN from recombinant human GST-SHP partner nuclear orphan receptor at 50 uM
T1 sequence (whole entry): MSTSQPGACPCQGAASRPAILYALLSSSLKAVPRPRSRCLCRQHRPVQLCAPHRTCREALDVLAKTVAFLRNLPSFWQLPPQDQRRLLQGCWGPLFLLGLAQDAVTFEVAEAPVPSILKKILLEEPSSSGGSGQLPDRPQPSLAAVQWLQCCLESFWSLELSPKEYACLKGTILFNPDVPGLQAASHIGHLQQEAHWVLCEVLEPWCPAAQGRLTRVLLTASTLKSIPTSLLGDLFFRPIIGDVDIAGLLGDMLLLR
Outline: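 GST–human SHP fusion (150–500 ng) on glutathione-Sepharose beads preincubated on ice 45 min with unlabeled compound (50 µM final) in 0.4 mL binding buffer. [5,5′-3H2]AHPN (5 nM final) then added for 2 h at 4 °C. Beads washed, counted by scintillation directly or after elution with 50 mM NaHCO3/1% SDS.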

KG-1 [3] = assay: Growth inhibition of retinoid-resistant KG1 cells at 5 uM after 48 hrs; type: functional; settings: Homo sapiens, KG-1, 48 h
Outline: (§1)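 KG-1 cells grown in RPMI-1640 with 5% heat-inactivated FBS and gentamycin, seeded in 3 mL medium plus 5% FBS, incubated overnight. Compound then added in Me2SO (0.1% final), cells incubated for the stated time, harvested and counted by hemocytometer.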

MDA-MB-231 [4] = assay: Growth inhibition of retinoid-resistant MDA-MB-231 cells after 72 hrs; type: functional, cell-based; settings: Homo sapiens, MDA-MB-231, 72 h
Outline: (§2)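 Cells seeded at 2 × 10^3 per well for H292 and DU-145 (RPMI-1640, 10% FBS) or 4 × 10^3 for MDA-MB-231 (DMEM, 10% FBS), 37 °C, 6% CO2. After 24 h attachment, treated 72 h with compound in Me2SO (0.1% final); media and compound renewed at 48 h. Viable cells by MTS reduction; triplicates per concentration.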

MDA-MB-231 [5] = assay: Growth inhibition of retinoid-resistant MDA-MB-231 cells at 1 uM relative to control; type: functional; settings: Homo sapiens; outline: as §2
[6] = Growth inhibition of retinoid-resistant H292 cells after 72 hrs; type: functional, cell-based; settings: Homo sapiens, NCI-H292, 72 h; outline: as §2
[7] = Growth inhibition of retinoid-resistant H292 cells at 1 uM relative to control; type: functional; settings: Homo sapiens, NCI-H292; outline: as §2
DU-145 [8] = assay: Growth inhibition of retinoid-resistant DU145 cells after 72 hrs; type: functional, cell-based; settings: Homo sapiens, DU-145, 72 h; outline: as §2
DU-145 [9] = assay: Growth inhibition of retinoid-resistant DU145 cells at 1 uM relative to control; type: functional; settings: Homo sapiens; outline: as §2
KG-1 [10] = assay: Inhibition of cell proliferation in retinoid-resistant KG1 cells after 48 hrs; type: functional, cell-based; settings: Homo sapiens, KG-1, 48 h; outline: as §1
KG-1 [11] = assay: Inhibition of cell proliferation in retinoid-resistant KG1 cells at 1 uM after 48 hrs relative to control; type: functional; settings: Homo sapiens, KG-1, 48 h; outline: as §1
KG-1 [12] = assay: Inhibition of cell proliferation of KG1 cells; type: functional, cell-based; settings: Homo sapiens; outline: as §1
KG-1 [13] = assay: Induction of apoptosis in retinoid-resistant KG1 cells at 5 uM after 48 hrs; type: functional, Homo sapiens
Outline: (§3)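 Apoptotic cells scored by acridine orange staining. KG-1, HL-60R or MDA-MB-231 cells seeded in medium with 5% FBS, incubated overnight, then exposed to compound in Me2SO (0.1% final) for the stated time.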

Trachea = assay: Reversal of keratinization in vitamin A-deficient hamster trachea after 10 days by TOC assay; type: functional, tissue-based; settings: Cricetinae, 240 h
F9 = assay: Induction of terminal differentiation in mouse F9 cells assessed by measuring secreted plasminogen activator activity after 3 days; type: functional, cell-based; settings: F9, 72 h, read-out: IC50 (the source's name)
Mus musculus = assay: Inhibition of TPA-induced ornithine decarboxylase in mouse dorsal epidermis applied topically after 1 hr; type: functional
[14] = Antiproliferative activity against HMVE cells; type: functional, cell-based; settings: Homo sapiens
KG-1 [15] = assay: Induction of apoptosis in retinoid-resistant KG1 cells at 1 uM after 48 hrs; type: functional, Homo sapiens; outline: as §3
HL60R = assay: Induction of apoptosis in tran-RA-resistant HL60R cells at 1 uM after 24 hrs; type: functional; settings: Homo sapiens
[16] = molecular target: Receptor-type tyrosine-protein phosphatase C, CD45 (Homo sapiens) (UniProt P08575); assay: Inhibition of CD45 PTP at 10 uM relative to control by fluorescence spectrometry
Receptor-type tyrosine-protein phosphatase C, CD45 (Homo sapiens), sequence (P08575 whole entry, looked up): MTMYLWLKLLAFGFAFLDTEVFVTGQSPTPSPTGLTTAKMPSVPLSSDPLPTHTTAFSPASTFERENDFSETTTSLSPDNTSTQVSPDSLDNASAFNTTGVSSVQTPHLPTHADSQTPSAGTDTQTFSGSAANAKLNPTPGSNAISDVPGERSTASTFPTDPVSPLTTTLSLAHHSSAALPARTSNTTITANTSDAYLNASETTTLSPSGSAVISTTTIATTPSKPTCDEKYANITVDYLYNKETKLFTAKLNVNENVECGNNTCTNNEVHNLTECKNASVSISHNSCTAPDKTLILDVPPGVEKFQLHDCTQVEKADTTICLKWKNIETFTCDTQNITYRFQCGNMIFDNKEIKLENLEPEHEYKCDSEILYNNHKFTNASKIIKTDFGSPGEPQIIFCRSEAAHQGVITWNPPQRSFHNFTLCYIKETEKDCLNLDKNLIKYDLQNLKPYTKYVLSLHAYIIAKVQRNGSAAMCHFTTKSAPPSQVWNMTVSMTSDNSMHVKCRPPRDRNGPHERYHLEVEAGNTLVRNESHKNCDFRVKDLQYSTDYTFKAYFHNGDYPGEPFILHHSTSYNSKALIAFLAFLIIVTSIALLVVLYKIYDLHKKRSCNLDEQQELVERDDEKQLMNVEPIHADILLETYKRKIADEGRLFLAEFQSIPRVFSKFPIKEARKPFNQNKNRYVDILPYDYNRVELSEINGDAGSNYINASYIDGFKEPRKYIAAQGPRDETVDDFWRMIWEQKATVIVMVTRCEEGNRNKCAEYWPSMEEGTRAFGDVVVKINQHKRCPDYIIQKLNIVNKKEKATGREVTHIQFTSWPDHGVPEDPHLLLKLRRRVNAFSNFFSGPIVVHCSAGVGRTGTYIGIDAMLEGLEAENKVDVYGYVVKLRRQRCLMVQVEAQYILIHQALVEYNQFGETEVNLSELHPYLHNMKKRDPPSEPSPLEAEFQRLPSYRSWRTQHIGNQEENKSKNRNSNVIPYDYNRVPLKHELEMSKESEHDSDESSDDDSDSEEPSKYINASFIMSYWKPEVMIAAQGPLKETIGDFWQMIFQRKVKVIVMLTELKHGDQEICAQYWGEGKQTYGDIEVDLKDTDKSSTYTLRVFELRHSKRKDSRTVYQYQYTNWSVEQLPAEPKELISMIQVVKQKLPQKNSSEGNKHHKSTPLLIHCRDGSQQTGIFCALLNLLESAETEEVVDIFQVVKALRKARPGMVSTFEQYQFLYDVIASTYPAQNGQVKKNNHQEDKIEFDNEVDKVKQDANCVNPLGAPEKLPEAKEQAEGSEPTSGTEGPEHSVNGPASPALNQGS

[17] = molecular target: T2, Tyrosine-protein phosphatase non-receptor type 11 (Homo sapiens, UniProt Q06124); assay: Inhibition of SHP2 PTP by fluorescence spectroscopy
T2 sequence (Q06124 whole entry): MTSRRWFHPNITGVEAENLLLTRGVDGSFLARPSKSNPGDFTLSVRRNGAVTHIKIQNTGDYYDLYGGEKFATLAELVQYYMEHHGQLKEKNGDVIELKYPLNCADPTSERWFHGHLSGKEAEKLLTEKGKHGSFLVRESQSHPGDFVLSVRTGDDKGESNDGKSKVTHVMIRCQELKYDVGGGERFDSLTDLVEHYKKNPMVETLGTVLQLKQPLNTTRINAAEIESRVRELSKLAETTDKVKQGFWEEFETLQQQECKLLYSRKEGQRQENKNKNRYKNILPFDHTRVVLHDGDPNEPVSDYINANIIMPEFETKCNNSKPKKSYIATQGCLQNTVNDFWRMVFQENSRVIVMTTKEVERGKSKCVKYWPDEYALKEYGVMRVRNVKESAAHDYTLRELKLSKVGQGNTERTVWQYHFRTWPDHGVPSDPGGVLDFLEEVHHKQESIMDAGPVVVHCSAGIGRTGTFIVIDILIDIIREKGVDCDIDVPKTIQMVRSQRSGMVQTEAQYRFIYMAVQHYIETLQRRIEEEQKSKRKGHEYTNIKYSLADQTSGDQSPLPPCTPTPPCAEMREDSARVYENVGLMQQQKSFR

Compound	inhibition at 0.5 µM [1]	inhibition at 5 µM (KG-1 [3])	IC50 (MDA-MB-231 [4])	inhibition at 1 µM (MDA-MB-231 [5])	IC50 [6]	inhibition at 1 µM [7]	IC50 (DU-145 [8])	inhibition at 1 µM (DU-145 [9])	IC50 (KG-1 [10])	inhibition at 1 µM (KG-1 [11])	Activity (KG-1 [13])	Activity (KG-1 [15])	further results
CC1(C)CCC(C)(C)c2cc(/C(=N\O)c3ccc4cc(C(=O)O)ccc4c3)ccc21	30%	–	–	–	–	–	–	–	–	–	–	–	–
CC(=O)NCCCOc1cc(/C=C/C(=O)O)ccc1-c1ccc(O)c(C23CC4CC(CC(C4)C2)C3)c1	–	–	–	–	–	–	–	–	–	–	–	–	Activity [2]: 72%
O=C(/C=C/c1ccc(-c2ccc(O)c(C34CC5CC(CC(C5)C3)C4)c2)c(Cl)c1)NO	–	0%	6.3 µM	4%	9 µM	6%	3.5 µM	7%	> 5 µM	0%	4%	–	IC50 (KG-1 [12]): > 5 µM; Activity [2]: 7%
CC1(C)CCC(C)(C)c2cc(-c3ccc4cc(C(=O)O)ccc4c3)ccc21	–	–	–	–	–	–	–	–	–	–	–	–	IC50 (Trachea): 0.007 nM; EC50 (F9): 0.001 µM; ID50 (Mus musculus): 2 nmol
Cc1c(-c2ccc3c(c2)C(C)(C)CCC3(C)C)ccc2cc(C(=O)O)ccc12	–	–	–	–	–	–	–	–	–	–	–	–	IC50 (Trachea): 0.08 nM; EC50 (F9): 0.003 µM; ID50 (Mus musculus): 66 nmol
O=C(O)c1ccc2c(Cl)c(-c3ccc(O)c(C45CC6CC(CC(C6)C4)C5)c3)ccc2c1	45%	–	–	–	–	–	–	–	–	–	–	–	IC50 [14]: 0.5 µM
CC1=C(/C=C/C(C)=C/C=C/C(C)=C/C(=O)O)C(C)(C)CCC1 [TRETINOIN]	10%	–	–	–	–	–	–	–	–	–	–	–	IC50 (Trachea): 0.01 nM; ID50 (Mus musculus): 0.19 nmol; IC50 [14]: > 0.5 µM
O=CC(=O)/C=C/c1ccc(-c2ccc(O)c(C34CC5CC(CC(C5)C3)C4)c2)c(Cl)c1	–	38%	14 µM	0%	7 µM	7%	7.8 µM	0%	10 µM	11%	6%	5%	–
O=C(O)c1ccc2ccc(-c3ccc(O)c(C45CC6CC(CC(C6)C4)C5)c3)cc2c1	15%	–	–	–	–	–	–	–	–	–	–	–	IC50 [14]: > 0.5 µM; Activity (HL60R): inactive
N#CC(C#N)=Cc1ccc(-c2ccc(O)c(C34CC5CC(CC(C5)C3)C4)c2)c(Cl)c1	–	0%	> 10 µM	0%	> 10 µM	0%	> 10 µM	4%	> 5 µM	0%	3%	0%	IC50 (KG-1 [12]): > 5 µM
CCOP(=O)(O)/C=C/c1ccc(-c2ccc(O)c(C34CC5CC(CC(C5)C3)C4)c2)c(Cl)c1	–	0%	> 5 µM	3%	> 5 µM	2%	> 5 µM	3%	> 5 µM	0%	0%	0%	–
CC1(C)CCC(C)(C)c2cc(-c3ccc(/C=C/C(=O)O)cc3)ccc21	–	–	–	–	–	–	–	–	–	–	–	–	IC50 (Trachea): 0.32 nM; EC50 (F9): 0.0003 µM; ID50 (Mus musculus): 7.5 nmol
O=C1NC(=O)/C(=C/C=C/c2ccc(-c3ccc(O)c(C45CC6CC(CC(C6)C4)C5)c3)c(Cl)c2)S1	–	2%	24 µM	0%	23 µM	2%	15 µM	0%	–	0%	2%	2%	Activity [2]: 69%
Cc1c(-c2ccc(O)c(C34CC5CC(CC(C5)C3)C4)c2)ccc2cc(C(=O)O)ccc12	–	–	–	–	–	–	–	–	–	–	73%	–	Activity at 1 µM (KG-1 [15]; Homo sapiens, KG-1, 48 h): 51%
O=C(O)/C=C/c1ccc(-c2ccc(O)c(C34CC5CC(CC(C5)C3)C4)c2)cc1 [ADAROTENE]	90%	–	–	–	–	–	–	–	–	–	–	–	IC50 [14]: 0.1 µM; inhibition [16]: 84%
Oc1ccc2cc(-c3ccc(O)c(C45CC6CC(CC(C6)C4)C5)c3)ccc2c1	15%	–	–	–	–	–	–	–	–	–	–	–	IC50 [14]: > 0.5 µM
Oc1ccc(-c2ccc(/C=C/c3nnn[nH]3)cc2Cl)cc1C12CC3CC(CC(C3)C1)C2	–	31%	21 µM	0%	16 µM	3%	14 µM	0%	13 µM	0%	12%	10%	–
Oc1ccc(-c2ccc(-c3nnn[nH]3)cc2Cl)cc1C12CC3CC(CC(C3)C1)C2	–	21%	71 µM	0%	14 µM	3%	52 µM	0%	> 5 µM	13%	2%	2%	IC50 [17]: 1.3 µM; inhibition [16]: 46%
OB(O)/C=C/c1ccc(-c2ccc(O)c(C34CC5CC(CC(C5)C3)C4)c2)c(Cl)c1	–	0%	19 µM	3%	7.2 µM	0%	7 µM	2%	> 5 µM	0%	4%	4%	IC50 (KG-1 [12]): > 5 µM; Activity [2]: 0%
